Test results as given in ChEMBL document CHEMBL1146380, “Synthesis, antimicrobial activity, and QSAR studies of furan-3-carboxamides” (2007).
Active and inactive are the calls of the source.

Columns and labels:
Aspergillus fumigatus = assay: Antimicrobial activity against Aspergillus fumigatus isolate by broth microdilution method; type: functional
Fusarium solani = assay: Antimicrobial activity against Fusarium solani isolate by broth microdilution method; type: functional
Sporothrix schenckii = assay: Antimicrobial activity against Sporothrix schenckii ATCC 1146 by broth microdilution method; type: functional
Candida albicans = assay: Antimicrobial activity against Candida albicans ATCC 44373 by broth microdilution method; type: functional
Procedure, shortened: (§1)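 Yeasts grown on potato dextrose agar. Inoculum was standardized by McFarland turbidity as for bacteria, into RPMI 1640 broth (M27-A2). DMSO-dissolved compound was tested in twofold dilutions from 320 to 1.25 at 35 °C for 24 h, in duplicate. MIC was the lowest concentration completely inhibiting visible growth. Fungicidal concentration was read by subculturing 20 µL from clear wells on Sabouraud dextrose agar at 35 °C.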

Saccharomyces cerevisiae = assay: Antimicrobial activity against Saccharomyces cerevisiae ATCC 2601 by broth microdilution method; type: functional
Procedure, shortened: (§2)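 Organism grown on potato dextrose agar, with turbidity-standardized inoculum in RPMI 1640 broth (M27-A2). DMSO-dissolved compound was tested in twofold dilutions from 320 to 1.25 at 35 °C, incubated up to 72 h, in duplicate. MIC was the lowest concentration with no visible growth. Cidal concentration was read by subculturing 20 µL from clear wells on Sabouraud dextrose agar, incubated for the same period.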

Candida dubliniensis = assay: Antimicrobial activity against Candida dubliniensis CBS 7987 by broth microdilution method; type: functional; procedure, shortened: as §1
Aspergillus terreus = assay: Antimicrobial activity against Aspergillus terreus isolate by broth microdilution method; type: functional
[1] = tested on: Cryptococcus deneoformans; assay: Antimicrobial activity against Cryptococcus neoformans var.neoformans serotype D ATCC 28952 by broth microdilution method; type: functional; procedure, shortened: as §2
Scedosporium boydii = assay: Antimicrobial activity against Pseudallescheria boydii isolate by broth microdilution method; type: functional
[2] = (§3) Antimicrobial activity against Salmonella setubal ATCC 19196 by broth microdilution method; type: functional, Salmonella enterica subsp. enterica serovar Setubal; conditions: Salmonella enterica
Procedure, shortened: (§4)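 Bacteria grown overnight on Mueller–Hinton agar. Colonies were suspended in saline to McFarland turbidity (about 10^8 cfu/mL), diluted 1:100 in saline, then 1:20 in Mueller–Hinton broth, giving 5 · 10^4 cfu/mL per well. DMSO-dissolved compound was tested in twofold dilutions from 320 to 1.25 at 35 °C for 24 h. MIC was the lowest concentration with no visible turbidity (M7-A4). Bactericidal concentration was read by subculturing clear wells on Mueller–Hinton agar.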

Klebsiella pneumoniae = assay: Antimicrobial activity against Klebsiella pneumoniae ATCC 1003 by broth microdilution method; type: functional; conditions: for MBC: read-out: MFC; procedure, shortened: as §4
Aspergillus flavus = assay: Antimicrobial activity against Aspergillus flavus isolate by broth microdilution method; type: functional
Prototheca zopfii = assay: Antimicrobial activity against Prototheca zopfii by broth microdilution method; type: functional; procedure, shortened: as §2
Rhizopus arrhizus = assay: Antimicrobial activity against Rhizopus oryzae isolate by broth microdilution method; type: functional
Nakaseomyces glabratus = assay: Antimicrobial activity against Candida glabrata […] by broth microdilution method; type: functional; procedure, shortened: as §1
Escherichia coli = assay: Antimicrobial activity against Escherichia coli ATCC 25922 by broth microdilution method; type: functional; procedure, shortened: as §4
Staphylococcus aureus = assay: Antimicrobial activity against Staphylococcus aureus ATCC 25923 by broth microdilution method; type: functional; conditions: for MBC: read-out: MFC; procedure, shortened: as §4
Aspergillus niger = assay: Antimicrobial activity against Aspergillus niger isolate by broth microdilution method; type: functional
Pseudomonas aeruginosa = assay: Antimicrobial activity against Pseudomonas aeruginosa ATCC 27853 by broth microdilution method; type: functional; procedure, shortened: as §4
[3] = tested on: Salmonella enterica subsp. enterica serovar Setubal; assay: as §3; type: functional; procedure, shortened: as §4

O=C(Nn1cnnc1)c1ccoc1
320 µg/mL: MFC (Aspergillus fumigatus) | MIC (Aspergillus fumigatus) | MIC (Fusarium solani) | MIC (Sporothrix schenckii) | MFC (Aspergillus terreus) | MIC (Aspergillus terreus) | MBC [2] | MIC (Klebsiella pneumoniae) | MFC (Prototheca zopfii) | MIC (Rhizopus arrhizus) | MBC (Escherichia coli) | MIC (Staphylococcus aureus) | MBC (Staphylococcus aureus) | MIC (Aspergillus niger)
160 µg/mL: MFC (Saccharomyces cerevisiae) | MIC [2] | MIC (Escherichia coli) | MBC (Pseudomonas aeruginosa)
80 µg/mL: MIC (Saccharomyces cerevisiae) | MIC (Prototheca zopfii) | MFC (Nakaseomyces glabratus)
inactive: Activity (Fusarium solani) | Activity (Sporothrix schenckii) | Activity (Scedosporium boydii) | Activity (Klebsiella pneumoniae) | Activity (Aspergillus flavus) | Activity (Rhizopus arrhizus)
40 µg/mL: MFC (Candida albicans) | MIC (Candida albicans) | MFC (Candida dubliniensis) | MIC (Candida dubliniensis) | MFC [1] | MIC (Nakaseomyces glabratus) | MIC (Pseudomonas aeruginosa)
10 µg/mL: MIC [1]

C[C@@H]1[C@H](O)[C@@H](C)/C=C/C=C/C=C/C=C/C=C/C=C/C=C/[C@H](O[C@@H]2O[C@H](C)[C@@H](O)[C@H](N)[C@@H]2O)C[C@@H]2O[C@](O)(C[C@@H](O)C[C@@H](O)[C@H](O)CC[C@@H](O)C[C@@H](O)CC(=O)O[C@H]1C)C[C@H](O)[C@H]2C(=O)O [AMPHOTERICIN B]
0.5 µg/mL: MIC (Sporothrix schenckii) | MIC (Prototheca zopfii)
2 µg/mL: MIC (Aspergillus terreus)
4 µg/mL: MIC (Scedosporium boydii)
1 µg/mL: MIC (Aspergillus fumigatus) | MIC (Fusarium solani) | MIC (Aspergillus flavus) | MIC (Rhizopus arrhizus) | MIC (Aspergillus niger)

O=C(NCCCO)c1ccoc1
40 µg/mL: MIC [1]
inactive: Activity (Aspergillus fumigatus) | Activity (Saccharomyces cerevisiae) | Activity [3] | Activity (Klebsiella pneumoniae) | Activity (Aspergillus flavus) | Activity (Escherichia coli) | Activity (Aspergillus niger)
160 µg/mL: MFC (Candida albicans) | MFC (Candida dubliniensis) | MIC (Candida dubliniensis) | MFC (Prototheca zopfii) | MIC (Prototheca zopfii) | MFC (Nakaseomyces glabratus) | MIC (Nakaseomyces glabratus) | MIC (Staphylococcus aureus) | MBC (Pseudomonas aeruginosa) | MIC (Pseudomonas aeruginosa)
80 µg/mL: MIC (Candida albicans) | MFC [1]
320 µg/mL: MIC (Aspergillus fumigatus) | MFC (Fusarium solani) | MIC (Fusarium solani) | MFC (Sporothrix schenckii) | MIC (Sporothrix schenckii) | MIC (Saccharomyces cerevisiae) | MFC (Aspergillus terreus) | MIC (Aspergillus terreus) | MFC (Scedosporium boydii) | MIC (Scedosporium boydii) | MIC (Klebsiella pneumoniae) | MFC (Rhizopus arrhizus) | MIC (Rhizopus arrhizus) | MBC (Staphylococcus aureus) | MIC (Aspergillus niger)

C[C@@H](O)[C@H]1C(=O)N2C(C(=O)O)=C(SCCNC=N)C[C@H]12 [IMIPENEM ANHYDROUS]
< 4 µg/mL: MIC [2] | MIC (Klebsiella pneumoniae)
2 µg/mL: MIC (Pseudomonas aeruginosa)
0.06 µg/mL: MIC (Escherichia coli) | MIC (Staphylococcus aureus)

CN(C)c1ccc(CNC(=O)c2ccoc2)cc1
inactive: Activity (Aspergillus fumigatus) | MIC (Fusarium solani) | Activity (Sporothrix schenckii) | Activity (Saccharomyces cerevisiae) | Activity (Aspergillus terreus) | Activity (Aspergillus flavus) | Activity (Prototheca zopfii) | Activity (Rhizopus arrhizus) | Activity (Escherichia coli) | Activity (Aspergillus niger)
40 µg/mL: MIC (Scedosporium boydii)
320 µg/mL: MIC (Aspergillus fumigatus) | MIC (Sporothrix schenckii) | MFC [1] | MFC (Scedosporium boydii) | MBC [2] | MIC [2] | MIC (Aspergillus flavus) | MIC (Prototheca zopfii) | MIC (Rhizopus arrhizus) | MIC (Aspergillus niger)
160 µg/mL: MFC (Candida albicans) | MIC (Saccharomyces cerevisiae) | MFC (Candida dubliniensis) | MIC [1] | MIC (Klebsiella pneumoniae) | MBC (Klebsiella pneumoniae) | MFC (Nakaseomyces glabratus) | MIC (Escherichia coli) | MBC (Pseudomonas aeruginosa) | MIC (Pseudomonas aeruginosa)
80 µg/mL: MIC (Candida albicans) | MIC (Candida dubliniensis) | MIC (Nakaseomyces glabratus) | MIC (Staphylococcus aureus) | MBC (Staphylococcus aureus)

OC(Cn1cncn1)(Cn1cncn1)c1ccc(F)cc1F [FLUCONAZOLE]
1 µg/mL: MIC (Saccharomyces cerevisiae)
4 µg/mL: MIC (Candida albicans)
8 µg/mL: MIC (Nakaseomyces glabratus)
2 µg/mL: MIC (Candida dubliniensis) | MIC [1]

O=C(Nc1ccccc1O)c1ccoc1
160 µg/mL: MIC (Aspergillus fumigatus) | MIC (Candida albicans) | MFC (Saccharomyces cerevisiae) | MIC (Saccharomyces cerevisiae) | MFC (Candida dubliniensis) | MFC (Scedosporium boydii) | MIC (Scedosporium boydii) | MIC [2] | MFC (Nakaseomyces glabratus) | MIC (Nakaseomyces glabratus) | MIC (Escherichia coli) | MBC (Pseudomonas aeruginosa)
20 µg/mL: MFC [1] | MIC (Klebsiella pneumoniae) | MIC (Staphylococcus aureus)
inactive: Activity (Fusarium solani) | Activity (Aspergillus terreus) | Activity (Aspergillus flavus)
80 µg/mL: MIC (Candida dubliniensis) | MFC (Prototheca zopfii)
40 µg/mL: MIC (Prototheca zopfii)
320 µg/mL: MFC (Aspergillus fumigatus) | MIC (Fusarium solani) | MFC (Sporothrix schenckii) | MIC (Sporothrix schenckii) | MFC (Candida albicans) | MIC (Aspergillus terreus) | MBC [2] | MBC (Klebsiella pneumoniae) | MIC (Aspergillus flavus) | MFC (Rhizopus arrhizus) | MIC (Rhizopus arrhizus) | MBC (Escherichia coli) | MBC (Staphylococcus aureus) | MFC (Aspergillus niger) | MIC (Aspergillus niger)
5 µg/mL: MIC [1]
10 µg/mL: MIC (Pseudomonas aeruginosa)
